From ChEMBL document CHEMBL2203099, “Identification of a crucial amino acid in the helix position 6.51 of human tachykinin neurokinin 1 and 3 receptors contributing to the insurmountable mode of antagonism by dual NK₁/NK₃ antagonists” (J Med Chem, 2012)
Where a chain is given by its changes, count along the chain named. The source made the active and inactive calls. The calls are words filed in the database; no cut-off is given here.

Tests used:
Neuromedin-K receptor [1] = molecular target: T1, Neuromedin-K receptor (Homo sapiens, UniProt P29371, Y315F); experiment: Displacement of radioligand [3H]osanetant at human NK3 Y315F6.51 mutant expressed in HEK293 cells; format: cell-based
T1 sequence (P29371 whole entry Y315F): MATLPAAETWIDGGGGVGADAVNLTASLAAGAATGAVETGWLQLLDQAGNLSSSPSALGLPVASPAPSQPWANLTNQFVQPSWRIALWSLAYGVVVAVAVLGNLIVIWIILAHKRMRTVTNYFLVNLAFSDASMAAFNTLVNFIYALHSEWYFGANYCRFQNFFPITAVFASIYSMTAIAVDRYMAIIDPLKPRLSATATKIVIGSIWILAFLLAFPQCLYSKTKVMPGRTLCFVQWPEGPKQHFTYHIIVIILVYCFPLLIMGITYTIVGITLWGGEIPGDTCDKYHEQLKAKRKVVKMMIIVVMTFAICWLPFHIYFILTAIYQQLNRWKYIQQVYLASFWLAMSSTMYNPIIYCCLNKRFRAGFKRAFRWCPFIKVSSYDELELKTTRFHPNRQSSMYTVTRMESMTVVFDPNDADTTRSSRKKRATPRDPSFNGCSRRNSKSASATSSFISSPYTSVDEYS

Substance-P receptor [2] = molecular target: T2, Substance-P receptor (Homo sapiens, UniProt P25103); experiment: Noncompetitive inhibition of wild type human NK1 receptor expressed in HEK293 cells assessed as decrease in SP1-induced [3H]IP accumulation after 20 mins; format: cell-based
T2 sequence (P25103 whole entry): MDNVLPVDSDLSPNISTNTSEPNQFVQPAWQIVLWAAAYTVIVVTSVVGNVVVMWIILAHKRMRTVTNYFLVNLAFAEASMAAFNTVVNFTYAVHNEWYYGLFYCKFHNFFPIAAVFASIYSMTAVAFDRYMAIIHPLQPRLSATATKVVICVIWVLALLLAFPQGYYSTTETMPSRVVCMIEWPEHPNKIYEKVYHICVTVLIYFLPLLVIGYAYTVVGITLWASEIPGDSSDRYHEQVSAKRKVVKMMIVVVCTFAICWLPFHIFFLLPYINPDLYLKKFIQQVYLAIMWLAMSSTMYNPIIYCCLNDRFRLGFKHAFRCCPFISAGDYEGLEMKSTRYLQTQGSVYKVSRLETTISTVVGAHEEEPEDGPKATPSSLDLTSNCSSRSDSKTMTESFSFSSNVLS

Neuromedin-K receptor [3] = molecular target: T3, Neuromedin-K receptor (Homo sapiens, UniProt P29371); experiment: Displacement of [3H]osanetant from wild type human NK3 receptor expressed in HEK293 cells; format: cell-based
T3 sequence (P29371 whole entry): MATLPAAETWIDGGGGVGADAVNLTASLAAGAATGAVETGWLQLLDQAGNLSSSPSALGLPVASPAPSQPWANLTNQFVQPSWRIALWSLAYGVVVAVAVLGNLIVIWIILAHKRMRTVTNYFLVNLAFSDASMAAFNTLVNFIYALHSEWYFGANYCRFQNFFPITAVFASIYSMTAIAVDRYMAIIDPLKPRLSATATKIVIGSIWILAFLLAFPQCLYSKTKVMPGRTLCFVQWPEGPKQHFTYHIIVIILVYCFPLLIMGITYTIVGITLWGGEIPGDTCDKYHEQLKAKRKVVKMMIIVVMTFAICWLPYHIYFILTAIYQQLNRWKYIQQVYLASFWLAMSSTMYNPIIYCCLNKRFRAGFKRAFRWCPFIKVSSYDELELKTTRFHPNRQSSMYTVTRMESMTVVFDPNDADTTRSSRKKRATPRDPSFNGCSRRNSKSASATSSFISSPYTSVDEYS

HEK293 = experiment: Selectivity ratio of Ki for wild type human NK3 receptor expressed in HEK293 cells to Ki for human NK3 Y315F6.51 mutant expressed in HEK293 cells; format: cell-based
Neuromedin-K receptor [4] = molecular target: T3, Neuromedin-K receptor; experiment: Competitive inhibition at wild type human NK3 expressed in HEK293 cells assessed as decrease in [MePhe7]NKB-induced [3H]IP accumulation after 20 mins; format: cell-based; settings: read-out: pA2 (converted)
Procedure, shortened: (§1)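 HEK293 cells transiently expressing human NK3 WT or mutant, labeled with myo-[³H]inositol in LiCl buffer. Antagonist preincubated 20 min at 37 °C, then [MePhe⁷]NKB (0.01 nM–1 μM) added for 45 min at 37 °C. [³H]IP read by SPA beads. Schild analysis of EC50 shift and Emax depression across increasing antagonist concentrations gives pA2, slope and mode of antagonism.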

Neuromedin-K receptor [5] = molecular target: T1, Neuromedin-K receptor; experiment: Competitive inhibition at human NK3 Y315F6.51 mutant expressed in HEK293 cells assessed as decrease in [MePhe7]NKB-induced [3H]IP accumulation after 20 mins; format: cell-based; settings: read-out: pA2 (converted); procedure, shortened: as §1
Substance-P receptor [6] = molecular target: T2, Substance-P receptor; experiment: Displacement of radioligand [3H]SP from wild type human NK1 receptor expressed in HEK293 cells; format: cell-based
Procedure, shortened: (§2)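 Membranes from transiently transfected HEK293 cells, 2.5 μg protein/well, in 50 mM HEPES pH 7.4 with 3 mM MnCl2, phosphoramidon, leupeptin and 0.04% BSA. 10 competitor concentrations (0.0003–10 μM), 90 min at rt. Nonspecific binding with 10 μM NK1 antagonist. Filtration, then scintillation counting. Ki by Cheng–Prusoff. Three experiments, each in duplicate.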

Substance-P receptor [7] = molecular target: T4, Substance-P receptor (Homo sapiens, UniProt P25103, F264Y); experiment: Displacement of radioligand [3H]SP from human NK1 F264Y6.51 mutant expressed in HEK293 cells; format: cell-based; procedure, shortened: as §2
T4 sequence (P25103 whole entry F264Y): as the sequence (P25103 whole entry) above, with F264Y counted along it

[8] = tested on: Substance-P receptor (Homo sapiens), P25103 [F264Y]; experiment: Noncompetitive inhibition of human NK1 F264Y6.51 mutant receptor expressed in HEK293 cells assessed as decrease in SP1-induced [3H]IP accumulation after 20 mins; format: cell-based
Substance-P receptor (Homo sapiens), P25103 [F264Y], sequence (P25103 whole entry F264Y): as the sequence (P25103 whole entry) above, with F264Y counted along it

[9] = tested on: T5, Neuromedin-K receptor (Homo sapiens), P29371 [Y315F]; experiment: Noncompetitive inhibition at human NK3 Y315F6.51 mutant expressed in HEK293 cells assessed as decrease in [MePhe7]NKB-induced [3H]IP accumulation after 20 mins; format: cell-based; procedure, shortened: as §1
T5 sequence (whole entry): T3 sequence (P29371 whole entry) with Y315F

Substance-P receptor [10] = molecular target: T4, Substance-P receptor; experiment: Partial noncompetitive inhibition of human F264Y6.51 mutant expressed in HEK293 cells assessed as decrease in SP1-induced [3H]IP accumulation after 20 mins; format: cell-based; settings: read-out: pA2 (converted)
[11] = tested on: T5, Neuromedin-K receptor (Homo sapiens), P29371 [Y315F]; experiment: Antagonist activity at human NK3 Y315F6.51 mutant expressed in HEK293 cells assessed as decrease in [MePhe7]NKB-induced [3H]IP accumulation at 10 nM after 20 mins; format: functional, cell-based
[12] = molecular target: T6, Neuromedin-K receptor (Homo sapiens) (UniProt P29371); experiment: Noncompetitive inhibition at wild type human NK3 expressed in HEK293 cells assessed as decrease in [MePhe7]NKB-induced [3H]IP accumulation after 20 mins; format: cell-based; procedure, shortened: as §1
T6 sequence (whole entry): T3 sequence (P29371 whole entry)

Substance-P receptor [13] = molecular target: T2, Substance-P receptor
Neuromedin-K receptor [14] = molecular target: Neuromedin-K receptor (Homo sapiens, UniProt P29371, Y247A); experiment: Binding affinity to human NK3 Y247A mutant expressed in HEK293 cells
Neuromedin-K receptor (Homo sapiens, UniProt P29371, Y247A), sequence (P29371 whole entry Y247A): as the sequence (P29371 whole entry Y315F) above, with Y247A, F315Y counted along it

Compound	Ki (Neuromedin-K receptor [1]) [nM]	inhibition (Substance-P receptor [2])	Ki (Neuromedin-K receptor [3]) [nM]	Ratio Ki (HEK293)	Ki (Substance-P receptor [6]) [nM]	Ki (Substance-P receptor [7]) [nM]	other results
Cc1cc(F)ccc1-c1cc(N2CCN(S(C)(=O)=O)CC2)ncc1N(C)C(=O)C(C)(C)c1cc(C(F)(F)F)cc(C(F)(F)F)c1	0.7	Active	2.4	3.4	0.4	1.4	Kb (Neuromedin-K receptor [4]): 123 nM; Kb (Neuromedin-K receptor [5]): 2.45 nM; inhibition [8]: Active
Cc1cc(F)ccc1-c1cc(N2CCN(S(C)(=O)=O)C[C@H]2CO)ncc1N(C)C(=O)C(C)(C)c1cc(C(F)(F)F)cc(C(F)(F)F)c1	0.6	Active	1.2	2	0.7	1.3	inhibition [9]: Active; Kb (Substance-P receptor [10]): 17 nM; Activity [11]: Active; inhibition [12]: Active
COc1ccccc1CN[C@H]1C2CCN(CC2)[C@H]1C(c1ccccc1)c1ccccc1 [CP-96345]	–	–	> 10000	–	–	–	–
C[C@@H](O[C@H]1OCCN(Cc2n[nH]c(=O)[nH]2)[C@H]1c1ccc(F)cc1)c1cc(C(F)(F)F)cc(C(F)(F)F)c1 [APREPITANT]	–	Active	454	–	–	–	T1/2 (Substance-P receptor [13]): 2.57 h
[3H]c1cccc(C2(N(C)C(C)=O)CCN(CCC[C@]3(c4ccc(Cl)c(Cl)c4)CCCN(C(=O)c4ccccc4)C3)CC2)c1	–	–	–	–	–	–	Kd (Neuromedin-K receptor [14]): Not Active
